Many of the other results were omitted from the sample, so hits are more common in it than they were.
UPR CHOP act = activators of apoptotic CHOP UPR arm, primary screen, cell-based, CHO-CHOP luciferase reporter, luminescence, uHTS. UPR activation; percent of tunicamycin response over DMSO baseline. activation, % at 10 µM. 330,000 tested, 0.34% active. AID 449763, 2010;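 active = at 10 µM dose, activation of 40% or more, normalized to positive control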
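System: CHO-CHOP luciferase reporter cell line; amount: 500 cells/well; buffer or medium: F12 medium containing 10% fetal bovine serum; incubation: 6 h compound exposure at 37 °C after overnight seeding; measured by: luciferase luminescence after 10 min with Steady-Glo reagent; evaluation: % reporter activation, DMSO baseline versus tunicamycin full activation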
UCH37 inh = inhibitors of human UCH37 deubiquitinase, primary screen, biochemical, Ub-AMC cleavage, fluorescence; purified proteasome/UCH37; inhibition, % (concentration not given with the values); 330,000 tested, 0.33% active; AID 588478, 2011;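 active = mean inhibition over replicate wells above about 20%, limit read from the data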
Target sequence (Q9Y5K5 whole entry, looked up): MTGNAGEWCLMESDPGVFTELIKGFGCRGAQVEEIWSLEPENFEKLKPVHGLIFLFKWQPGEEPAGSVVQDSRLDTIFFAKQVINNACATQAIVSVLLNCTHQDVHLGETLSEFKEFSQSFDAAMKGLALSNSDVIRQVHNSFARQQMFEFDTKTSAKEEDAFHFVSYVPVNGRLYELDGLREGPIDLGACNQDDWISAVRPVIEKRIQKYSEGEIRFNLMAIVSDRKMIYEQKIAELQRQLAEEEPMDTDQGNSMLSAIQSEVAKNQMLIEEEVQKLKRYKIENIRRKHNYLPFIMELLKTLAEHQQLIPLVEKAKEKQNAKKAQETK
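Material: human UCH37 enzyme supplied as purified proteasome complex / Amount: 0.15 nM proteasome as dispensed / Buffer or medium: pH 7.4 Tris-HCl (50 mM) with ovalbumin, ATP-MgCl2, DTT / Times: preincubation 30 min, reaction 25 min, room temperature / Technique: AMC fluorescence from Ub-AMC cleavage, excitation 355 nm, emission 460 nm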
XBP1 UPR activ = activators of adaptive XBP1 UPR arm, primary screen, cell-based, CHO-XBP1 luciferase reporter, luminescence, uHTS; activation, % at 20 µM; 330,000 tested, 0.33% active; IRE1-XBP1 UPR activation; percent of tunicamycin response, DMSO as zero;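 active = versus positive control, 20 µM dose yields 30% or more activation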
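assay system = CHO-XBP1 luciferase reporter cells | amount = 1000 cells/well | buffer or medium = F12 plus 10% FBS | compound dosing = single point, 20 µM final compound, 1% DMSO | incubation = 16-18 h cell attachment at 37 °C, then 6 h compound exposure | detection = Steady-Glo luminescence read | controls = tunicamycin 10 µg/mL and vehicle-only wells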
CTSL1 counter = Fasciola hepatica cathepsin L1 inhibitors, primary screen, counter-screen for PFM18AAP inhibitor project, biochemical, QFRET, fluorogenic peptide substrate | 300,000 tested, 0.49% active | inhibition, % at 5.96 µM | AID 1906, 2009 | recombinant F. hepatica cathepsin L1, Z-Leu-Arg-MCA fluorescence;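 active = inhibition above the mean of all tested compounds plus 3 SD, set per screening campaign, cut at about 17% in these data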
CHOP inhibitor = inhibitors of CHOP promoter induction, primary screen, cell-based, unfolded protein response, luciferase reporter; AID 2732, 2010; 220,000 tested, 3.8% active; inhibition, % at 10 µM; CHO-K1 CHOP-promoter luciferase, tunicamycin-induced, 15-18 h;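 active = compounds that reduced the stress-induced luciferase reporter signal by more than about 70% of percent inhibition, limit read from the data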
CHOP confirm = retest of CHOP induction inhibitors, confirmation, cell-based. 2,100 tested, 45% active. inhibition, % at 10 µM. CHO-CHOP promoter luciferase reporter, tunicamycin-induced, luminescence. AID 504437, 2011. shares compounds with CHOP inhibitor;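 active = mean of three repeat readings of reporter signal inhibition above a set limit, cut at about 70% in these data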
Hits are given with their value; 0 = inactive; - = not tested or not shown.

SMILES	UPR CHOP act	UCH37 inh	XBP1 UPR activ	CTSL1 counter	CHOP inhibitor	CHOP confirm
O=C(Nc1ccc2c(c1)OCCO2)c1cc(-c2ccccn2)nc2ccc(Br)cc12	0	0	0	0	100.9	0
Cc1oc(-c2ccccc2F)nc1CS(=O)(=O)CC(=O)N1CCOCC1	0	0	0	0	0	-
Cc1cc(=O)oc2cc(OCC(=O)NCCCN3CCOCC3)ccc12	0	0	0	0	99.8	0
NC(=O)c1cccn1Cc1ccccc1Cl	0	0	0	0	0	-
N#Cc1c(-c2cccc(Br)c2)cc(-c2cccnc2)nc1N	0	0	0	0	104	0
CC(C)(C)c1ccc(C(O)CCCN2CCC(C(O)(c3ccccc3)c3ccccc3)CC2)cc1 (stereo unspecified)	0	0	0	0	0	134.3
C/C(=N\NC(=O)COc1ccc(C(C)(C)C)cc1)c1ccc(N2CCOCC2)cc1	0	-	0	0	101	92
O=c1[nH]c(/C(Cl)=C/c2cccc(C(F)(F)F)c2)nc2cc(Cl)ccc12	0	0	0	0	0	-
Cc1cc2ncn(/N=C/c3cccnc3)c2cc1C	0	-	0	0	0	-
O=C(NN=Cc1cccc2ccccc12)c1cc2ccccc2o1	-	0	-	-	-	-
CCc1ccc(OCC(=O)NN=Cc2ccc(OS(=O)(=O)c3ccc(C)cc3)c(OC)c2)cc1	-	0	-	-	-	-
COc1ccc(-c2nn(-c3ccccc3)cc2/C=N/NC(=O)c2ccc(Br)o2)cc1	0	-	0	0	106.5	127.2
Nc1c(S(=O)(=O)c2ccccc2)c2nc3ccccc3nc2n1/N=C/c1cccc(O)c1	0	-	0	0	103	72
CCOC(=O)c1ccc(NC(=O)CSc2nnc(CCc3ccc(C)o3)n2-c2ccccc2)cc1	0	0	0	0	103	0
Cc1cccc(C)c1NC(=S)NN=Cc1ccc(OCCC(C)C)cc1	-	0	-	-	-	-
CCCCS(=O)CC(COc1ccc(Cl)cc1)OC(=O)c1ccccc1 (stereo unspecified)	0	0	0	0	104	0
CC(C)(C)n1nnnc1CN(Cc1ccc(F)cc1)Cc1ccco1	0	0	0	0	100.6	0
NS(=O)(=O)c1ccc(NC(=O)COC(=O)c2cn(-c3ccccc3)nc2-c2ccccc2)cc1	0	0	0	0	97.5	0
COc1cccc(/C=C/c2ccc3cccc(O)c3n2)c1OC	0	-	0	0	-	-
Cc1ccccc1C(=O)Nc1ccc(C(=O)NNC(=O)CCCOc2ccc(Cl)cc2Cl)cc1	0	0	0	0	113	0
COc1cccc(C=Nn2c(COc3ccccc3)n[nH]c2=S)c1	-	0	-	-	-	-
O=C(COc1ccccc1)Nc1sc2c(c1C(=O)NCc1cccnc1)CCCC2	0	0	0	0	98	0
O=C(NC1CCCc2ccccc21)C1CCCC1 (stereo unspecified)	0	0	0	0	-	-
COc1cc(C(=O)NN=Cc2cn(Cc3ccccc3)c3ccccc23)ccc1O	-	0	-	-	-	-
COC(=O)Oc1ccc(/C=N/NC(=O)CSCc2ccccc2Br)cc1OC	0	-	0	0	96.1	75.1
SMILES	UPR CHOP act	UCH37 inh	XBP1 UPR activ	CTSL1 counter	CHOP inhibitor	CHOP confirm
CCOC(=O)c1c(CSc2nc(C)cc(C)c2C#N)n(C)c2cc(Br)c(OC(C)=O)cc12	0	0	0	0	0	-
CCOc1ccc(C(=NO)C(C)NO)cc1 (stereo unspecified)	-	0	-	-	-	-
Cc1nn(CC(=O)NN=Cc2cccs2)c(C)c1[N+](=O)[O-]	-	0	-	-	-	-
CCOc1ccc(-c2n[nH]c(C)c2Oc2ccc(OC)cc2)c(O)c1	0	0	0	0	107.8	88.4
Cc1ccc(C(=O)c2ccc(C)cc2)cc1	0	0	0	0	0	-
Cc1onc(-c2ccccc2Cl)c1C(=O)Nc1sc2c(c1C#N)CCC2	0	0	0	0	0	-
O=C(Cc1ccccc1[N+](=O)[O-])NN=Cc1cccnc1	-	0	-	-	-	-
O=C(O)c1cc(NN=Cc2ccc3c(c2)OCO3)ccc1Cl	-	0	-	-	-	-
O=C(CSC1=NS(=O)(=O)c2ccccc21)Nc1ccccc1	0	0	0	0	106	0
O=S(=O)(Nc1ccccc1)c1ccc(Oc2ncc(C(F)(F)F)cc2Cl)cc1	0	0	0	0	109	115
O=C(Nc1ccc(F)cc1)N1CCn2c(nc3ccccc32)C1	0	0	0	0	98.4	0

Screens as filed in PubChem BioAssay.
